Experimental findings from ChEMBL document CHEMBL1240472, “Hypervalent iodine(III) mediated synthesis of novel unsymmetrical 2,5-disubstituted 1,3,4-oxadiazoles as antibacterial and antifungal agents” (2010) are described below.

In brackets after ≈: the same amount, converted by molar mass.

Assay [1] relates to Escherichia coli. Nature of the assay: Antimicrobial activity against Escherichia coli MTCC 1652 by […]. The class given is functional. On the technique in general: A growth-free zone around the sample is the usual read-out of agar diffusion tests.
The subject of assay [2] is Staphylococcus aureus. Nature of the assay: Antimicrobial activity against Staphylococcus aureus MTCC 96 after by agar well diffusion method.
In assay [3] the test system is Bacillus subtilis. Nature of the assay: Antimicrobial activity against Bacillus subtilis MTCC 121 […]. The class given is functional.
A further assay has as its system Aspergillus flavus. The experiment in a line: Antimicrobial activity against Aspergillus flavus assessed as inhibition of mycelial growth by poisoned food method. The class given is functional.
Assay [4] has as its system Staphylococcus aureus. The experiment in a line: Antimicrobial activity against Staphylococcus aureus MTCC 96 […]. The class given is functional.
Assay [5] relates to Bacillus subtilis. The experiment in a line: Antimicrobial activity against Bacillus subtilis MTCC 121 by agar well diffusion method.
Assay [6] has as its system Pseudomonas aeruginosa. The experiment in a line: Antimicrobial activity against Pseudomonas aeruginosa MTCC 741 by microdilution assay. The class given is functional. To be noted: in the assay text read “macrodilution” for “microdilution”. Summed up:
(§1)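 MIC determined in µg/ml by the macrodilution method, only for compounds active in the primary diffusion screen. Results are means of three replicates.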
In general terms: In broth dilution the organism is exposed to a series of concentrations in liquid medium.

The subject of the next assay is Aspergillus niger. The experiment in a line: Antimicrobial activity against Aspergillus niger assessed as inhibition of mycelial growth by poisoned food method. The class given is functional.
Assay [7] relates to Escherichia coli. The experiment in a line: Antimicrobial activity against Escherichia coli MTCC 1652 by microdilution assay. The class given is functional. The conditions noted are these: in the assay text read “macrodilution” for “microdilution”. The method in brief:
as §1

The subject of assay [8] is Pseudomonas aeruginosa. The experiment in a line: Antimicrobial activity against Pseudomonas aeruginosa MTCC 741 after 24 hrs by […]. The class given is functional. Summed up: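 Agar well diffusion assay (8 mm wells). Inhibition zone diameter read in mm, with the well diameter included in the value. Results are means of three replicates.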

Take `c1ccc(-c2nnc(-c3cn(-c4ccccc4)nc3-c3ccccc3)o2)cc1`: the “inhibition zone (IZ)” value with Escherichia coli [1] came out at 14.3 mm; in the assay on Staphylococcus aureus [2] it was 20.3 mm; with Bacillus subtilis [5] it was 18.6 mm; in the assay with Pseudomonas aeruginosa [8], 13.6 mm. The MIC – broadly, the lowest concentration found to suppress growth – in the assay with Bacillus subtilis [3] was 128 µg/mL (≈ 351 µM); in the assay on Staphylococcus aureus [4] it was 64 µg/mL (≈ 176 µM); in the assay on Pseudomonas aeruginosa [6] it was more than 128 µg/mL; in the assay on Escherichia coli [7], more than 128 µg/mL. Besides, the “inhibition (INH)” value in the assay with Aspergillus flavus came to 61.1%; in the assay on Aspergillus niger, 44.4%.
Turning to `Clc1ccc(-c2nn(-c3ccccc3)cc2-c2nnc(-c3ccccc3)o2)cc1`, the “inhibition zone (IZ)” value in the assay on Escherichia coli [1] came out at 15.6 mm; in the assay on Staphylococcus aureus [2], 21.6 mm; in the assay with Bacillus subtilis [5], 19.6 mm; in the assay with Pseudomonas aeruginosa [8], 13.6 mm. The MIC against Bacillus subtilis [3] was 64 µg/mL (≈ 160 µM); with Staphylococcus aureus [4], 32 µg/mL (≈ 80.2 µM); in the assay on Pseudomonas aeruginosa [6] it was more than 128 µg/mL; in the assay on Escherichia coli [7], more than 128 µg/mL. Besides, the “inhibition (INH)” value in the assay on Aspergillus flavus was 44.4%; in the assay on Aspergillus niger it was 55.5%.
Take `Fc1ccc(-c2nn(-c3ccccc3)cc2-c2nnc(-c3ccccc3)o2)cc1`: the “inhibition zone (IZ)” value was determined as 14.3 mm in the assay with Escherichia coli [1], 18.6 mm with Staphylococcus aureus [2], 20.6 mm in the assay with Bacillus subtilis [5] and 14.3 mm in the assay on Pseudomonas aeruginosa [8]. The MIC in the assay on Bacillus subtilis [3] is 32 µg/mL (≈ 83.7 µM); in the assay on Staphylococcus aureus [4], 128 µg/mL (≈ 335 µM); with Pseudomonas aeruginosa [6], more than 128 µg/mL; in the assay with Escherichia coli [7], more than 128 µg/mL. Moreover, the “inhibition (INH)” value amounted to 50% in the assay with Aspergillus flavus and 66.6% in the assay with Aspergillus niger.
With `Brc1ccc(-c2nn(-c3ccccc3)cc2-c2nnc(-c3ccccc3)o2)cc1`, the “inhibition zone (IZ)” value is on record as 16.6 mm with Escherichia coli [1], 20 mm in the assay with Staphylococcus aureus [2], 18.3 mm in the assay with Bacillus subtilis [5] and 14.6 mm in the assay on Pseudomonas aeruginosa [8]. Also, the MIC is 128 µg/mL (≈ 289 µM) in the assay on Bacillus subtilis [3], 64 µg/mL (≈ 144 µM) against Staphylococcus aureus [4], more than 128 µg/mL in the assay with Pseudomonas aeruginosa [6] and 128 µg/mL (≈ 289 µM) with Escherichia coli [7]. The “inhibition (INH)” value in the assay with Aspergillus flavus is reported as 55.5%; with Aspergillus niger, 61.1%.
As to `Cc1ccc(-c2nn(-c3ccccc3)cc2-c2nnc(-c3ccccc3)o2)cc1`, the “inhibition zone (IZ)” value in the assay with Escherichia coli [1] came to 15.6 mm; in the assay on Staphylococcus aureus [2], 18.3 mm; with Bacillus subtilis [5], 21.6 mm; in the assay with Pseudomonas aeruginosa [8], 13.6 mm. Moreover, the MIC is 16 µg/mL (≈ 42.3 µM) in the assay on Bacillus subtilis [3], 128 µg/mL (≈ 338 µM) in the assay on Staphylococcus aureus [4], more than 128 µg/mL against Pseudomonas aeruginosa [6] and more than 128 µg/mL against Escherichia coli [7]. The “inhibition (INH)” value with Aspergillus flavus came to 61.1%; in the assay with Aspergillus niger, 66.6%.
Regarding `COc1ccc(-c2nn(-c3ccccc3)cc2-c2nnc(-c3ccccc3)o2)cc1`, the “inhibition zone (IZ)” value in the assay on Escherichia coli [1] came out at 16.3 mm; in the assay on Staphylococcus aureus [2] it was 22.6 mm; in the assay on Bacillus subtilis [5], 20.3 mm; in the assay with Pseudomonas aeruginosa [8], 14 mm. Moreover, the MIC was 32 µg/mL (≈ 81.1 µM) with Bacillus subtilis [3], 16 µg/mL (≈ 40.6 µM) in the assay with Staphylococcus aureus [4], more than 128 µg/mL with Pseudomonas aeruginosa [6] and 128 µg/mL (≈ 325 µM) in the assay with Escherichia coli [7]. Further, the “inhibition (INH)” value is listed as 66.6% in the assay on Aspergillus flavus and 44.4% in the assay with Aspergillus niger.
As for `O=[N+]([O-])c1ccc(-c2nn(-c3ccccc3)cc2-c2nnc(-c3ccccc3)o2)cc1`, the “inhibition zone (IZ)” value in the assay with Escherichia coli [1] was 15.6 mm; in the assay on Staphylococcus aureus [2], 23.3 mm; in the assay with Bacillus subtilis [5], 21.6 mm; in the assay with Pseudomonas aeruginosa [8], 14.3 mm. For the same compound, the MIC was 16 µg/mL (≈ 39.1 µM) against Bacillus subtilis [3], 8 µg/mL (≈ 19.5 µM) against Staphylococcus aureus [4], more than 128 µg/mL in the assay with Pseudomonas aeruginosa [6] and more than 128 µg/mL in the assay on Escherichia coli [7]. The “inhibition (INH)” value in the assay with Aspergillus flavus is 61.1%; with Aspergillus niger, 50%.
In the case of `O=[N+]([O-])c1ccc(-n2cc(-c3nnc(-c4ccccc4)o3)c(-c3ccccc3)n2)cc1`, the “inhibition zone (IZ)” value with Escherichia coli [1] was found to be 18.6 mm; in the assay on Staphylococcus aureus [2], 20.6 mm; in the assay on Bacillus subtilis [5], 24.3 mm; in the assay with Pseudomonas aeruginosa [8], 15.3 mm. Also, the MIC against Bacillus subtilis [3] is 8 µg/mL (≈ 19.5 µM); against Staphylococcus aureus [4] it was 64 µg/mL (≈ 156 µM); against Pseudomonas aeruginosa [6], more than 128 µg/mL; against Escherichia coli [7], 128 µg/mL (≈ 313 µM). In addition, the “inhibition (INH)” value in the assay with Aspergillus flavus and in the assay with Aspergillus niger was 66.6% in each case.
Take `COc1ccc(-c2nn(-c3ccc([N+](=O)[O-])cc3)cc2-c2nnc(-c3ccccc3)o2)cc1`: the “inhibition zone (IZ)” value is 20.6 mm with Escherichia coli [1], 24.3 mm in the assay on Staphylococcus aureus [2], 23.6 mm in the assay with Bacillus subtilis [5] and 18.6 mm with Pseudomonas aeruginosa [8]. The MIC was determined as 8 µg/mL (≈ 18.2 µM) with Bacillus subtilis [3], 8 µg/mL (≈ 18.2 µM) with Staphylococcus aureus [4], 64 µg/mL (≈ 146 µM) with Pseudomonas aeruginosa [6] and 64 µg/mL (≈ 146 µM) in the assay with Escherichia coli [7]. Further, the “inhibition (INH)” value turned out to be 50% with Aspergillus flavus and 55.5% in the assay on Aspergillus niger.
With `O=[N+]([O-])c1ccc(-n2cc(-c3nnc(-c4ccccc4)o3)c(-c3ccc(F)cc3)n2)cc1`, the “inhibition zone (IZ)” value in the assay with Escherichia coli [1] came to 20 mm; in the assay with Staphylococcus aureus [2] it was 21.3 mm; in the assay with Bacillus subtilis [5], 24.3 mm; with Pseudomonas aeruginosa [8] it was 16.6 mm. The MIC in the assay on Bacillus subtilis [3] was found to be 8 µg/mL (≈ 18.7 µM); in the assay on Staphylococcus aureus [4], 32 µg/mL (≈ 74.9 µM); against Pseudomonas aeruginosa [6], 128 µg/mL (≈ 299 µM); against Escherichia coli [7], 64 µg/mL (≈ 150 µM). The figures for the “inhibition (INH)” value in the assay on Aspergillus flavus and in the assay with Aspergillus niger were 55.5% and 44.4%, respectively.
Regarding `O=[N+]([O-])c1ccc(-c2nn(-c3ccc([N+](=O)[O-])cc3)cc2-c2nnc(-c3ccccc3)o2)cc1`, the “inhibition zone (IZ)” value in the assay on Escherichia coli [1] came out at 18.3 mm; with Staphylococcus aureus [2], 22.6 mm; in the assay on Bacillus subtilis [5] it was 23.6 mm; in the assay on Pseudomonas aeruginosa [8], 14.6 mm. The MIC in the assay on Bacillus subtilis [3] is 8 µg/mL (≈ 17.6 µM); in the assay on Staphylococcus aureus [4], 16 µg/mL (≈ 35.2 µM); in the assay with Pseudomonas aeruginosa [6] it was more than 128 µg/mL; in the assay with Escherichia coli [7] it was 128 µg/mL (≈ 282 µM). The “inhibition (INH)” value in the assay with Aspergillus flavus came to 44.4%; in the assay on Aspergillus niger it was 55.5%.
Take `O=C(O)c1cn(C2CC2)c2cc(N3CCNCC3)c(F)cc2c1=O` [CIPROFLOXACIN]: the “inhibition zone (IZ)” value with Staphylococcus aureus [2] was 26 mm; in the assay on Bacillus subtilis [5], 24 mm; in the assay with Pseudomonas aeruginosa [8], 22 mm. Further, the MIC against Bacillus subtilis [3], in the assay with Staphylococcus aureus [4], against Pseudomonas aeruginosa [6] and against Escherichia coli [7] was 5 µg/mL (≈ 15.1 µM) in each case.
On to `OC(Cn1cncn1)(Cn1cncn1)c1ccc(F)cc1F` [FLUCONAZOLE], for which the “inhibition (INH)” value with Aspergillus flavus is given as 77.7%; in the assay on Aspergillus niger it was 81.1%.
